Results as given in ChEMBL document CHEMBL1144233 (Bioorg Med Chem Lett, 2008).
pEC50, pIC50: −log10 of the molar value. The source made the active and inactive calls. The rule behind the calls is not given here.

Key:
[1] = biological target: Metabotropic glutamate receptor 1 (Rattus norvegicus) (UniProt P23385); assay: (§1) Antagonist activity at rat mGluR1 expressed in Syrian golden hamster BHK cells assessed as […] of glutamate-induced calcium flux by fluorescence assay; assay type: functional, cell-based; parameters: scale not given: the % may be the effect or the level left
[2] = biological target: T1, Metabotropic glutamate receptor 4 (Homo sapiens, UniProt Q14833); assay: Activity at human mGluR4 expressed in CHO cells assessed as fold potentiation of glutamate-induced calcium flux at 30 uM by fluorescence assay relative to control
Target sequence in this assay (Q14833 whole entry, looked up): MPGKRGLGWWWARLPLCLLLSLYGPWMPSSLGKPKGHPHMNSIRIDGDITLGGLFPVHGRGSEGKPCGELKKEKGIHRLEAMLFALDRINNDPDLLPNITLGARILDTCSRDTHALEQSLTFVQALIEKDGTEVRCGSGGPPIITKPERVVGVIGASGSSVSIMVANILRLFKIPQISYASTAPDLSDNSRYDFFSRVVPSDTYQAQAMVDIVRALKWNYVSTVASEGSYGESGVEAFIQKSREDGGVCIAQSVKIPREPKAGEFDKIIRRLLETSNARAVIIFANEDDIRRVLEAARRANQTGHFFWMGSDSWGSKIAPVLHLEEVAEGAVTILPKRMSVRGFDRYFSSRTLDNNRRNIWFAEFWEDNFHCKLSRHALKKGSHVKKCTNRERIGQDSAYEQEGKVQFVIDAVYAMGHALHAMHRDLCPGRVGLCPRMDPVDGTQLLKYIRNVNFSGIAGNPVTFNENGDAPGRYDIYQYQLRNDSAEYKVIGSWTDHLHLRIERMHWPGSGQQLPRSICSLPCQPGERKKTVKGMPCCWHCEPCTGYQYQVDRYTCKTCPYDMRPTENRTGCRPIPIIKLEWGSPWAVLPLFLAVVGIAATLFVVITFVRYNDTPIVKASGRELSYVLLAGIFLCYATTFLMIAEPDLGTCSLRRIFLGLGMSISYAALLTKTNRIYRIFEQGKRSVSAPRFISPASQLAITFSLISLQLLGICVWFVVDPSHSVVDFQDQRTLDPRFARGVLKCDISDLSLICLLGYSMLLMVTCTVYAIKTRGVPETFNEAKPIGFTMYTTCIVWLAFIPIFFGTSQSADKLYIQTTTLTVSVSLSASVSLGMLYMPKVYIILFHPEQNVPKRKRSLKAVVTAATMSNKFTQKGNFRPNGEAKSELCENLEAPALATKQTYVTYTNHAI

[3] = biological target: T1, Metabotropic glutamate receptor 4; assay: Activity at human mGluR4 expressed in CHO coexpressing Gqi5 assessed as potentiation of calcium flux by fluorescence assay in absence of glutamate; assay type: functional
Method in brief: (§2)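 CHO cells stably co-expressing human mGluR4 and chimeric Gqi5, plated 30,000 cells/well in assay medium (DMEM, 10% dialyzed FBS, 20 mM HEPES) and grown overnight at 37 °C, 5% CO₂. Loaded with 1 µM Fluo-4AM in HBSS/20 mM HEPES/2.5 mM probenecid for 45 min at 37 °C.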
Target sequence in this assay (Q14833 whole entry): as the sequence (Q14833 whole entry, looked up) above

[4] = biological target: T1, Metabotropic glutamate receptor 4; assay: Activity at human mGluR4 expressed in CHO coexpressing Gqi5 assessed as potentiation of glutamate-induced calcium flux by fluorescence assay; assay type: functional; method in brief: as §2
Target sequence in this assay (Q14833 whole entry): as the sequence (Q14833 whole entry, looked up) above

[5] = biological target: Metabotropic glutamate receptor 1 (Rattus norvegicus, UniProt P23385); assay: as §1; assay type: functional, cell-based
Chain of Metabotropic glutamate receptor 1 (P23385 whole entry): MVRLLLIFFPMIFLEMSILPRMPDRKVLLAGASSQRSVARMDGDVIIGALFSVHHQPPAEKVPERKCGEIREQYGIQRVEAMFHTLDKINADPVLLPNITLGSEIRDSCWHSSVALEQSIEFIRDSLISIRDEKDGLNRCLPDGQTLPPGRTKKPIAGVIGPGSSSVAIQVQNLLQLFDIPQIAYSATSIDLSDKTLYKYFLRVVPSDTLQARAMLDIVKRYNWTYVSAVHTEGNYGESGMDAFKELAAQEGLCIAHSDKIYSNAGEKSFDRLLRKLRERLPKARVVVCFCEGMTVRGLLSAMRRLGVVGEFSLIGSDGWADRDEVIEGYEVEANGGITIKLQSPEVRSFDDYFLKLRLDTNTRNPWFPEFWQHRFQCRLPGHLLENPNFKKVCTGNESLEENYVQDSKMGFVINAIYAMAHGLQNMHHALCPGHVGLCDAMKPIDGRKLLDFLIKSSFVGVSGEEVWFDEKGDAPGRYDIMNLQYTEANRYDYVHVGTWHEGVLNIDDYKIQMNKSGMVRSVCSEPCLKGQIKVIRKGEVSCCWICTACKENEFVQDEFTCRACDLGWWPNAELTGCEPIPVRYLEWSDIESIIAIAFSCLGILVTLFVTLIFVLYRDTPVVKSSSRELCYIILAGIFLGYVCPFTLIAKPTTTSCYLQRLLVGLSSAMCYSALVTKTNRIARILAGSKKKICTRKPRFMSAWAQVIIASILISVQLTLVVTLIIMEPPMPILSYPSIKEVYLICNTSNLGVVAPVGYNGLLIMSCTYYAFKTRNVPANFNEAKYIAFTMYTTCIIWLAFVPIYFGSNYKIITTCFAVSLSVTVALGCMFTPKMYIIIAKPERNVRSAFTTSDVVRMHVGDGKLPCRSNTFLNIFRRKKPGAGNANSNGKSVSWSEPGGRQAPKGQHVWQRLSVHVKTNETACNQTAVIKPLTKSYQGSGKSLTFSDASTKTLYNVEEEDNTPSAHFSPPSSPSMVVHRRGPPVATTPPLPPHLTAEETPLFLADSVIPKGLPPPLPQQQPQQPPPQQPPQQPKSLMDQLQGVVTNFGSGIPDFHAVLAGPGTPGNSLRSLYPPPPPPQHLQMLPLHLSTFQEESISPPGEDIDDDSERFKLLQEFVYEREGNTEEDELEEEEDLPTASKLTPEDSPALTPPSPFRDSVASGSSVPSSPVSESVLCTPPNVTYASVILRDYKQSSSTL

Chain of Metabotropic glutamate receptor 1 (Rattus norvegicus) (P23385 19-1199 limits assumed): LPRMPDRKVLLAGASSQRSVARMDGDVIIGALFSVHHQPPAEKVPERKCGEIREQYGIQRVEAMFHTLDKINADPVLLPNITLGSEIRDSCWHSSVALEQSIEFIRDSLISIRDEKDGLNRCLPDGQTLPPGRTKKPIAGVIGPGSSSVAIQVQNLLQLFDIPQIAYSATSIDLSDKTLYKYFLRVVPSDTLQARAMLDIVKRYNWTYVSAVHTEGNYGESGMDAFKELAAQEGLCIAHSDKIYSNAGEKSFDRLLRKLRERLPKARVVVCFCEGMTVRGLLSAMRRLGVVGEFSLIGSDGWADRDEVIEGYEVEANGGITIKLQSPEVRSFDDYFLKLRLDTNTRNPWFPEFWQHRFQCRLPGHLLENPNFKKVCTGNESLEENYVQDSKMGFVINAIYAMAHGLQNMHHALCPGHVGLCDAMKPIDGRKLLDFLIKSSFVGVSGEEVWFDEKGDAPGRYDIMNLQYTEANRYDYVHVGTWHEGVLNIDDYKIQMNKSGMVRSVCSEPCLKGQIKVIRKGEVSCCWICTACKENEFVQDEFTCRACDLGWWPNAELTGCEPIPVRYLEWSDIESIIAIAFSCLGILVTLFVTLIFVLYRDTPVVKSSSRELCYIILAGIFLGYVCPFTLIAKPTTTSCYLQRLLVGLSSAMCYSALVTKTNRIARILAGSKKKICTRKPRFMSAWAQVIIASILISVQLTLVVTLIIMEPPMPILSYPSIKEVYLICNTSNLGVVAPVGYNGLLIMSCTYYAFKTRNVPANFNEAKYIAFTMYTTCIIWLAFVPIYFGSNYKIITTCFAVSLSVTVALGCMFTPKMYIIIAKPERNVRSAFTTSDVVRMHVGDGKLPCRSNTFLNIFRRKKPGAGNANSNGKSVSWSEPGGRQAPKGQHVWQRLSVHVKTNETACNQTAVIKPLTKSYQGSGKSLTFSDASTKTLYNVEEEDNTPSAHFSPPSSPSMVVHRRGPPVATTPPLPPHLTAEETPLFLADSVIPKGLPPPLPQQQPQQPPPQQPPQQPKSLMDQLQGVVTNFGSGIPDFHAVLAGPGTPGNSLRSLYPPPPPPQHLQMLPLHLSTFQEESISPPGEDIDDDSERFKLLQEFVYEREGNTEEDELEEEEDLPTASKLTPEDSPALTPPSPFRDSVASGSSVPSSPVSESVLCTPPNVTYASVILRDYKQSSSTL

Compound | fold change (FC) [2] | further results
O=C(Nc1ccccc1)[C@]12C[C@H]1/C(=N\O)c1ccccc1O2 |  | Activity [1]: 30%
CC1CCCN(c2ncnc3c2cnn3-c2ccccc2Cl)C1 (centres undefined) | 2.7 | 
Cc1ccc(-n2ncc3c(N4CCCC(C(F)(F)F)C4)ncnc32)c(C)c1 (centres undefined) | 9.9 | 
Cc1ccc(-n2ncc3c(N4CCC(n5c(=O)[nH]c6ccccc65)CC4)ncnc32)c(C)c1 | 2.4 | 

Now from value to compound, other results behind:

fold change (FC) [2] | Compound | further results
3.5 | Cc1ccc(-n2ncc3c(N4CC(C)OC(C)C4)ncnc32)c(C)c1 (centres undefined) | 
11.8 | Cc1ccc(-n2ncc3c(N4CCCC(C)C4)ncnc32)c(C)c1 (centres undefined) | Activity [3]: inactive; pEC50 [4]: 5.34; pIC50 [5]: 5.59
